Active and inactive are the calls of the source. The calls are words filed in the database; no cut-off is given here.

The species named for assay [1] is Rattus norvegicus. As to the kind of experiment: Inhibition of rat GST-tagged synaptojanin SAC1 domain expressed in Escherichia coli XL-1 blue using I(1,4,5))P3 as substrate at 5 uM by malachite green assay. Put shortly: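 GST-synaptojanin was expressed in E. coli XL-1 blue (1 mM IPTG, 18°C, 24 h) and purified on glutathione sepharose. Substrate: 50 µM PI(4)P in octylglucoside mixed micelles for synaptojanin; 50 µM I(1,4,5)P3 for SAC1. Assay ran at 37°C in 100 mM Tris pH 7.4, 4 mM MgCl2 with 5 µM compound. Malachite green stopped the reaction, colour developed 10 min, and absorbance was read at 625 nm. Heat-denatured enzyme served as blank. Triplicates.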

Assay [2] has as its target Receptor-type tyrosine-protein phosphatase beta (Homo sapiens) (UniProt P23467). The assay is described as follows: Inhibition of PTP-beta receptor using p-NPP as substrate at 5 uM by colorimetric analysis. In short, it runs like this: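 Purchased PTP-β assayed with 1 mM p-NPP (near KM) in 25 mM Hepes pH 7.4, 50 mM NaCl, 5 mM DTT; arylstibonate fixed at 5 µM. The reaction was started by adding p-NPP in water, and p-nitrophenol release was read at 405 nm. Reported as % inhibition from triplicates, with standard error.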

Assay [3] deals with M-phase inducer phosphatase 1 (Homo sapiens) (UniProt P30304). As to the kind of experiment: Reversible inhibition of N-terminal His-tagged Cdc25a catalytic domain expressed in Escherichia coli BL21(DE3) using 3-O-Methylfluorescein phosphate as substrate at 4 times IC50 by 10-fold dilution method. In short, it runs like this:
(§1)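 Reversibility test by dilution. Cdc25a or Cdc25b is preincubated with arylstibonate, then diluted 10-fold in reaction buffer (100 mM Tris pH 7.4, 2 mM DTT). Activity is then measured in the OMFP fluorescence assay (ex 485/em 525 nm, 20 °C) and expressed as % of the uninhibited reaction.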

Assay [4] deals with M-phase inducer phosphatase 2 (Homo sapiens) (UniProt P30305). The assay is described as follows: Reversible inhibition of N-terminal His-tagged Cdc25b catalytic domain expressed in Escherichia coli BL21(DE3) using 3-O-Methylfluorescein phosphate as substrate at 4 times IC50 by 10-fold dilution method. Put shortly:
as §1

Assay [5] deals with M-phase inducer phosphatase 1 (Homo sapiens) (UniProt P30304). The assay is described as follows: Mixed-type inhibition of N-terminal His-tagged Cdc25a catalytic domain expressed in Escherichia coli BL21(DE3) using 3-O-Methylfluorescein phosphate as substrate by Michaelis-Menten plot analysis. In short, it runs like this:
(§2)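 Steady-state kinetics of the Cdc25a and Cdc25b catalytic domains with varying OMFP and several arylstibonate concentrations. Run at 20 °C in 100 mM Tris pH 7.4 with 2 mM DTT, after a 10 min RT enzyme–inhibitor preincubation. Fluorescence read at ex 485/em 525 nm. Michaelis–Menten plots give apparent Km and Vmax; secondary plots give Ki.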

The target of assay [6] is M-phase inducer phosphatase 2 (Homo sapiens) (UniProt P30305). As to the kind of experiment: Mixed-type inhibition of N-terminal His-tagged Cdc25b catalytic domain expressed in Escherichia coli BL21(DE3) using 3-O-Methylfluorescein phosphate as substrate by Michaelis-Menten plot analysis. In short, it runs like this: as §2
Sequence of M-phase inducer phosphatase 2 (Homo sapiens) (P30305 whole entry, the tested form may be a part): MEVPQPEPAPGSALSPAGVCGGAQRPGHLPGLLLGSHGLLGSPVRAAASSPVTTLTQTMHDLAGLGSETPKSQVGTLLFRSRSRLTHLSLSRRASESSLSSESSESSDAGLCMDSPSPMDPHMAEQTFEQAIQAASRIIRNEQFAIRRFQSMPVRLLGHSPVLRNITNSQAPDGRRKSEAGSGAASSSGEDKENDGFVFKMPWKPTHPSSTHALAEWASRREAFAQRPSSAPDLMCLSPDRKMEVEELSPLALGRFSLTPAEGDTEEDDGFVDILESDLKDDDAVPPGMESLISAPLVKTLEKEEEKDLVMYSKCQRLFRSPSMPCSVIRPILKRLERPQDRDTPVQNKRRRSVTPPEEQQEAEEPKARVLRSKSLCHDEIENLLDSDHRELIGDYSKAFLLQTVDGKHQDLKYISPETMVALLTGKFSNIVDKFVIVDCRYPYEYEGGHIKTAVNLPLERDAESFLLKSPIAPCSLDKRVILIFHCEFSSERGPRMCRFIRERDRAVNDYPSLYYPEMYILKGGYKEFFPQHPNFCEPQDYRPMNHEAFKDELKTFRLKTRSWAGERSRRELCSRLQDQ

Sequence of Receptor-type tyrosine-protein phosphatase beta (Homo sapiens) (P23467 whole entry, looked up): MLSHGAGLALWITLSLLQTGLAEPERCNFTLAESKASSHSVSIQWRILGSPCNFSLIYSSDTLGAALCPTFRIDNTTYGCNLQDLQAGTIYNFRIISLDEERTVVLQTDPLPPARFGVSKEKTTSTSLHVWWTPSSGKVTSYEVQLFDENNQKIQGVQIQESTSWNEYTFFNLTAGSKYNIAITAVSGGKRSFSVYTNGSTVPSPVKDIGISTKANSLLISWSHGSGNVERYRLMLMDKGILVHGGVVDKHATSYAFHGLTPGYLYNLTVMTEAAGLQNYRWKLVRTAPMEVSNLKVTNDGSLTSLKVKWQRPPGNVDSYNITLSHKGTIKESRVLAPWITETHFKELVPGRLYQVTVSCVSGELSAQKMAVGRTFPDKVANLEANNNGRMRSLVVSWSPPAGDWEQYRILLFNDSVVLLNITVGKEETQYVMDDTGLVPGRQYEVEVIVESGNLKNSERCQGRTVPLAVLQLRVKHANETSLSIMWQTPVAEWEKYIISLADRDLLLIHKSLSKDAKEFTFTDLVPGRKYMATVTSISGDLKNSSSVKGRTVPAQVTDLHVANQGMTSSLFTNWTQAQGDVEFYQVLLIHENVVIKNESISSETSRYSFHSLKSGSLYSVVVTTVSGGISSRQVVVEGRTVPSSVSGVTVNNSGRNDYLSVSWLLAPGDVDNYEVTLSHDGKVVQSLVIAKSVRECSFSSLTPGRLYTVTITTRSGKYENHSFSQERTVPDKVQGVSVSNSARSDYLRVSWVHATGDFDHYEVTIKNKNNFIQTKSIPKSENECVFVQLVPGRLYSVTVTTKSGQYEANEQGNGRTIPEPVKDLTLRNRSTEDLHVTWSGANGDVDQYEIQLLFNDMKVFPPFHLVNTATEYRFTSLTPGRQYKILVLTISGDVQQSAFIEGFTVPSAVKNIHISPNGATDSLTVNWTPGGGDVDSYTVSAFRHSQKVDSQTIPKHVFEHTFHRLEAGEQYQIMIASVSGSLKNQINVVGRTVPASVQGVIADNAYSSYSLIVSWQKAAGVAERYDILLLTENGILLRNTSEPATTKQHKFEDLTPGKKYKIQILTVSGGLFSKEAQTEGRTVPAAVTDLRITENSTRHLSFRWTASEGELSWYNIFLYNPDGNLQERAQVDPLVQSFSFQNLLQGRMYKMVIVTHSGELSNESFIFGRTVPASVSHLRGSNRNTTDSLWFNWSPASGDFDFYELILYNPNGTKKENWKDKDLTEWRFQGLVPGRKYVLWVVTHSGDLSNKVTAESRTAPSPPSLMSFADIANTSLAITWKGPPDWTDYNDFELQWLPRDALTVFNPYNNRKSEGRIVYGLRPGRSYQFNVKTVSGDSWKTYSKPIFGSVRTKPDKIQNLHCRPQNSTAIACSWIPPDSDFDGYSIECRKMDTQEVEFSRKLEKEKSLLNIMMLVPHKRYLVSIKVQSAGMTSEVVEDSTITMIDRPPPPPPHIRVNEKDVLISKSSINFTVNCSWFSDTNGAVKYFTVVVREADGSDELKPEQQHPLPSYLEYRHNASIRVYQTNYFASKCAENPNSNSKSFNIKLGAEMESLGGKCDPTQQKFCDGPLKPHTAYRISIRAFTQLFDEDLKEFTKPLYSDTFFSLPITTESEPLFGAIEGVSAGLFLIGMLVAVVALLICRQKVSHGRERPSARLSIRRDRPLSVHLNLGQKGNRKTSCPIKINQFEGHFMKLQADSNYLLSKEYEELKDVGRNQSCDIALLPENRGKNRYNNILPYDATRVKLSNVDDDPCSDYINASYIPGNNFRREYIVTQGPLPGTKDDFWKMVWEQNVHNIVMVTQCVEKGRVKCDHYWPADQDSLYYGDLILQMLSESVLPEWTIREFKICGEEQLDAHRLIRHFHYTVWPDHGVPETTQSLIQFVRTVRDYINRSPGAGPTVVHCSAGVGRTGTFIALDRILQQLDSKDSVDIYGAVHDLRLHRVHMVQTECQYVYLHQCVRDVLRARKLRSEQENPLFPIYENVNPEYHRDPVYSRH
Sequence of M-phase inducer phosphatase 1 (Homo sapiens) (P30304 whole entry, the tested form may be a part): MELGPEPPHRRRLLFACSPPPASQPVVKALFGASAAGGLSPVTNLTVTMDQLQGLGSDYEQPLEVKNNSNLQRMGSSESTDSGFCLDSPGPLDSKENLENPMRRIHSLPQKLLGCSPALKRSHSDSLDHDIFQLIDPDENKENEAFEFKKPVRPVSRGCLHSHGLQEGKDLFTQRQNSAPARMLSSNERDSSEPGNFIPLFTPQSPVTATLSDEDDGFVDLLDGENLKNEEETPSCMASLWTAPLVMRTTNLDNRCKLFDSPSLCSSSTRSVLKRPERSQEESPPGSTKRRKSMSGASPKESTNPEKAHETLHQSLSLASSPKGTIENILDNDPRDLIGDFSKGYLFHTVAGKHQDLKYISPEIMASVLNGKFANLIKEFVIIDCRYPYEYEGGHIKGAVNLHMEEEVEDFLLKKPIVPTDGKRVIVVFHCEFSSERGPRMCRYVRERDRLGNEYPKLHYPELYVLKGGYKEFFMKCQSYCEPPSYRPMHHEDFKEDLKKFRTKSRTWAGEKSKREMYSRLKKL

The term inhibition denotes the share of the control response that was lost under treatment. 4-stibonophthalic acid: the inhibition in assay [1] is below 40%; in assay [2], 51%.

In the case of “4-(2-ethoxy-2-oxoethyl)phenylstibonic acid”, the inhibition in assay [1] is above 40%; in assay [2], above 90%.

In the case of 3-stibonobenzoic acid, the inhibition is below 40% in assay [1] and 78% in assay [2].

Turning to 3-(3-stibonophenyl)propanoic acid, the inhibition in assay [1] is above 40%; in assay [2], above 90%. The inhibition result in assay [3], in assay [4], in assay [5] and in assay [6] was “Active” in each case.

Turning to “4-((4-hydroxyphenyl)diazenyl)phenylstibonic acid”, the inhibition was above 40% in assay [1] and above 90% in assay [2].

Consider 4-benzamidophenylstibonic acid, for which the inhibition in assay [1] was above 40%; in assay [2], above 90%.

PHENYLSTIBONIC ACID returned an inhibition in assay [1] below 40%. In addition, the inhibition entry in assay [2] was “inactive”.

As to 4-stibonobenzoic acid, the inhibition in assay [1] was below 40%; in assay [2], 72%.

In assay [1], 4-hydroxyphenylstibonic acid came in with an inhibition below 40%. In addition, the inhibition result in assay [2] is “inactive”.

As for 2-(3-stibonobenzyl)malonic acid, the figures for the inhibition in assay [1] and in assay [2] were above 40% and above 90%, respectively.

For the substance 4-iodophenylstibonic acid, the inhibition in assay [1] is above 40%; in assay [2], above 90%.

Regarding (E)-3-(3-stibonophenyl)acrylic acid, the inhibition in assay [1] is above 40%; in assay [2], above 90%. Moreover, the inhibition result in assay [3], in assay [4], in assay [5] and in assay [6] was “Active” throughout.

Consider 2-nitrophenylstibonic acid, for which the inhibition is above 40% in assay [1] and above 90% in assay [2].

Regarding 3-nitrophenylstibonic acid, the values for the inhibition in assay [1] and in assay [2] were below 40% and 50%, respectively.

For 2-nitro-4-stibonobenzoic acid, the inhibition in assay [1] was above 40%; in assay [2], above 90%.

Consider “3-(3-ethoxy-2-(ethoxycarbonyl)-3-oxopropyl)phenylstibonic acid”, for which the inhibition in assay [1] was below 40%. Besides, the inhibition entry in assay [2] was “inactive”.

With 3-(methoxycarbonyl)phenylstibonic acid, the inhibition in assay [1] was below 40%. Moreover, the inhibition result in assay [2] was “inactive”.

Turning to 2-(3-stibonophenoxy)acetic acid, the figures for the inhibition in assay [1] and in assay [2] were above 40% and above 90%, respectively.

2-(4-stibonobenzyl)malonic acid: the values for the inhibition in assay [1] and in assay [2] were below 40% and 67%, respectively.

The values above are taken from ChEMBL document CHEMBL2057171, “Arylstibonic acids are potent and isoform-selective inhibitors of Cdc25a and Cdc25b phosphatases” (Bioorg Med Chem, 2012).
